For data set [1], the system named is dengue virus type 2. Nature of the data set: Inhibition of NS4B in Dengue virus 2 NGC infected in human HuH7 replicon cells lysates at 10 ujM incubated for 48 hrs by SDS-PAGE based pull down assay. The following applies: Lysate. It counts as subcellular. The procedure, abridged:
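Huh7 cells, 4×10⁶ per T-75, infected next day with DENV-2 NGC at MOI 2.0 with 10 µM biotinylated probe, or 0.25% DMSO, for 48 h at 37 °C. Lysis in 20 mM Tris-HCl pH 7.5, 100 mM NaCl, 0.5% DDM with protease inhibitors. Lysate spiked with compound to 100 µM final, then streptavidin magnetic beads at 4 °C overnight. Bead eluates resolved on 12% SDS-PAGE; NS4B detected by anti-NS4B monoclonal Western blot.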
(Replicon systems follow genome replication, usually without infectious particles.)

The nature of data set [2]: Cytotoxicity in human HuH7 replicon cells infected with Dengue virus 2 NGC assessed as reduction in cell viability incubated for 48 hrs by Cell-titer-Glo reagent based assay. On the set-up: species or system Huh-7. Put shortly: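 Huh7 cells or Huh7 replicon cells plated, then held at 37 °C with 5% CO₂ overnight. Exposed to 2-fold serial compound dilutions for 48 h, in duplicate. Viability read with CellTiter-Glo and normalized to 0.45% DMSO wells set at 100%. CC50 from four-parameter logistic fit.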

Data set [3] relates to dengue virus type 3. Nature of the data set: Antiviral activity against Dengue virus 3 D3MY05-34640 infected in human HuH7 replicon cells expressing Renilla luciferase and neomycin-resistance genes assessed as reduction in viral replication incubated for 48 hrs by luciferase reporter replicon-based assay. It counts as functional, organism-based. Particulars: D3MY05-34640, Huh-7, 48 h. The procedure, abridged:
(§1)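 Huh7 cells stably carrying a Renilla luciferase/neomycin-resistance replicon (DENV-1 WestPac, DENV-2 NGC, DENV-3 D3MY05-34640 or DENV-4 D4MY01-22713). Cells seeded at 10k per well and incubated overnight at 37 °C, 5% CO2. Then exposed to 2-fold serial compound dilutions for 48 h, in duplicate. Luciferase read with a live-cell substrate. EC50 from four-parameter logistic fit.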

In data set [4] the test system is dengue virus type 2. Nature of the data set: Antiviral activity against Dengue virus 2 NGC infected in human HuH7 replicon cells expressing Renilla luciferase and neomycin-resistance genes assessed as reduction in viral replication incubated for 48 hrs by luciferase reporter replicon-based assay. The following applies: Huh-7, 48 h. Format: functional, organism-based. The procedure, abridged: as §1

Data set [5] concerns dengue virus type 2. Put plainly: Resistance index, ratio of EC50 for antiviral activity against NS3 T606A mutant containing Dengue virus 2 isolate P12-II infected in human HuH7 cells using viral isolates selected by serial passaging in presence of DMSO incubated for 3 days by viral reduction assay to EC50 for antiviral activity against Dengue virus 2 isolate P0 infected in human HuH7 cells incubated for 3 days by viral reduction assay. It counts as functional.

The subject of data set [6] is dengue virus type 2. Nature of the data set: Resistance index, ratio of EC50 for antiviral activity against NS3 T606A mutant containing Dengue virus 2 isolate P12-I infected in human HuH7 cells using viral isolates selected by serial passaging in presence of DMSO incubated for 3 days by viral reduction assay to EC50 for antiviral activity against Dengue virus 2 isolate P0 infected in human HuH7 cells incubated for 3 days by viral reduction assay. Format: functional.

The test system of data set [7] is dengue virus type 2. Nature of the data set: Antiviral activity against Dengue virus 2 isolate P0 infected in human HuH7 cells incubated for 3 days by viral reduction assay. It counts as functional, organism-based. Particulars: isolate P0, Huh-7, 72 h.
Data set [8] concerns dengue virus type 2. Nature of the data set: Antiviral activity against NS3 T606A mutant and NS4B V63L mutant containing Dengue virus 2 isolate P12-VI infected in human HuH7 cells using viral isolates selected by serial passaging in presence of test compound incubated for 3 days by viral reduction assay. Format: functional, organism-based. The following applies: Huh-7, 72 h.

For data set [9], the system named is dengue virus type 2. Nature of the data set: Antiviral activity against NS4B V63M and P104S mutant containing Dengue virus 2 isolate P12-V infected in human HuH7 cells using viral isolates selected by serial passaging in presence of test compound incubated for 3 days by viral reduction assay. It counts as functional, organism-based. Particulars: Huh-7, 72 h.

Data set [10] relates to dengue virus type 2. Put plainly: Antiviral activity against NS4B V63M mutant containing Dengue virus 2 isolate P12-IV infected in human HuH7 cells using viral isolates selected by serial passaging in presence of test compound incubated for 3 days by viral reduction assay. Format: functional, organism-based. The following applies: Huh-7, 72 h.
In data set [11] the test system is dengue virus type 2. Nature of the data set: Antiviral activity against NS3 T606A mutant and NS4B V63M mutant containing Dengue virus 2 isolate P12-III infected in human HuH7 cells using viral isolates selected by serial passaging in presence of test compound incubated for 3 days by viral reduction assay. Format: functional, organism-based. Particulars: Huh-7, 72 h.

In data set [12] the test system is dengue virus type 2. Put plainly: Antiviral activity against NS3 T606A mutant containing Dengue virus 2 isolate P12-II infected in human HuH7 cells using viral isolates selected by serial passaging in presence of DMSO incubated for 3 days by viral reduction assay. It counts as functional, organism-based. The following applies: Huh-7, 72 h.
The test system of data set [13] is dengue virus type 2. Put plainly: Antiviral activity against NS3 T606A mutant containing Dengue virus 2 isolate P12-I infected in human HuH7 cells using viral isolates selected by serial passaging in presence of DMSO incubated for 3 days by viral reduction assay. Format: functional, organism-based. The following applies: Huh-7, 72 h.
For data set [14], the system named is dengue virus type 4. Nature of the data set: Antiviral activity against Dengue virus 4 D4MY01-22713 infected in human HuH7 replicon cells expressing Renilla luciferase and neomycin-resistance genes assessed as reduction in viral replication incubated for 48 hrs by luciferase reporter replicon-based assay. It counts as functional, organism-based. Particulars: D4MY01-22713, Huh-7, 48 h. The procedure, abridged: as §1

Data set [15] deals with dengue virus type 1. Nature of the data set: Antiviral activity against Dengue virus 1 WestPac infected in human HuH7 replicon cells expressing Renilla luciferase and neomycin-resistance genes assessed as reduction in viral replication incubated for 48 hrs by luciferase reporter replicon-based assay. Format: functional, organism-based. The following applies: Huh-7, 48 h. Put shortly:
as §1

The test system of data set [16] is dengue virus type 2. Nature of the data set: Resistance index, ratio of EC50 for antiviral activity against NS3 T606A mutant and NS4B V63M mutant containing Dengue virus 2 isolate P12-III infected in human HuH7 cells using viral isolates selected by serial passaging in presence of test compound incubated for 3 days by viral reduction assay to EC50 for antiviral activity against Dengue virus 2 isolate P0 infected in human HuH7 cells incubated for 3 days by viral reduction assay. Format: functional.

Data set [17] deals with dengue virus type 2. Nature of the data set: Resistance index, ratio of EC50 for antiviral activity against NS4B V63M mutant containing Dengue virus 2 isolate P12-IV infected in human HuH7 cells using viral isolates selected by serial passaging in presence of test compound incubated for 3 days by viral reduction assay to EC50 for antiviral activity against Dengue virus 2 isolate P0 infected in human HuH7 cells incubated for 3 days by viral reduction assay. It counts as functional.

For data set [18], the system named is dengue virus type 2. Nature of the data set: Resistance index, ratio of EC50 for antiviral activity against NS4B V63M and P104S mutant containing Dengue virus 2 isolate P12-V infected in human HuH7 cells using viral isolates selected by serial passaging in presence of test compound incubated for 3 days by viral reduction assay to EC50 for antiviral activity against Dengue virus 2 isolate P0 infected in human HuH7 cells incubated for 3 days by viral reduction assay. Format: functional.

Data set [19] has as its system dengue virus type 2. Put plainly: Resistance index, ratio of EC50 for antiviral activity against NS3 T606A mutant and NS4B V63L mutant containing Dengue virus 2 isolate P12-VI infected in human HuH7 cells using viral isolates selected by serial passaging in presence of test compound incubated for 3 days by viral reduction assay to EC50 for antiviral activity against Dengue virus 2 isolate P0 infected in human HuH7 cells incubated for 3 days by viral reduction assay. It counts as functional.

In data set [20] the test system is dengue virus type 4. Put plainly: Antiviral activity against Dengue virus 4 D4MY01-22713 infected in human HuH7 replicon cells expressing Renilla luciferase and neomycin-resistance genes assessed as reduction in viral replication up to 10 uM incubated for 48 hrs by luciferase reporter replicon-based assay. Format: functional, organism-based. Put shortly:
as §1

Data set [21] has as its system dengue virus type 1. Nature of the data set: Antiviral activity against Dengue virus 1 WestPac infected in human HuH7 replicon cells expressing Renilla luciferase and neomycin-resistance genes assessed as reduction in viral replication up to 10 uM incubated for 48 hrs by luciferase reporter replicon-based assay. Format: functional, organism-based. Put shortly: as §1

Molecules are shown by their SMILES. Active and inactive are the calls of the source. The calls are words filed in the database; no cut-off is given here.

Regarding `C[C@@H](c1ccc(Cl)cc1)n1nnc2c1NC(=O)C[C@@]21C(=O)N(CCOC(=O)CCCCCCCNC(=O)CCCC[C@@H]2SC[C@@H]3NC(=O)N[C@@H]32)c2ccc(Cl)cc21`, the inhibition result in [1] was “inactive”. The CC50 (commonly the concentration at which the toxic effect on the cells reaches its halfway point) at 48 h in data set [2] was greater than 10000 nM. Moreover, the EC50 in [3] and in data set [4] was greater than 5000 nM throughout.

As for `C[C@@H](c1ccc(Cl)cc1)n1nnc2c1NC(=O)C[C@]21C(=O)N(CCN(C)C)c2ccc(Cl)cc21`, the “Ratio EC50” value is on record as 0.93 in data set [5]; 0.8 in data set [6]; greater than 100 in data set [16]; greater than 100 in [17]; greater than 100 in [18]; greater than 100 in data set [19]. In addition, the 50% effective concentration (EC50) (in general, the concentration at which the effect is half-maximal) is 60 nM in data set [7]; greater than 6000 nM in data set [8]; greater than 6000 nM in data set [9]; greater than 6000 nM in data set [10]; greater than 6000 nM in data set [11]; 56 nM in data set [12]. Also, the half-maximal effective concentration (EC50) is 48 nM in [13]; greater than 5000 nM in [14]; 2 nM in data set [3]; 25 nM in data set [4]; greater than 5000 nM in data set [15]. Besides, the CC50 at 48 h in data set [2] was greater than 10000 nM.

For `C[C@@H](c1ccc(Cl)cc1)n1nnc2c1NC(=O)C[C@]21C(=O)N(CCOC(=O)CCCCCCCNC(=O)CCCC[C@@H]2SC[C@@H]3NC(=O)N[C@@H]32)c2ccc(Cl)cc21`, in data set [1], the inhibition entry is “Active”. Moreover, the outcome in data set [20] and in [21] was inactive. Also, in [2], the CC50 at 48 h was greater than 10000 nM. For the same compound, the values for the EC50 in [3] and in data set [4] were 16.7 nM and 41.4 nM, respectively.

Turning to `C[C@@H](c1ccc(Cl)cc1)n1nnc2c1NC(=O)C[C@]21C(=O)N(CCCN2CCCCC2)c2ccc(Cl)cc21`, the CC50 at 48 h in data set [2] was greater than 10000 nM. Also, the 50% effective concentration (EC50) was greater than 5000 nM in [14], 12 nM in [3], 130 nM in data set [4] and greater than 5000 nM in [15].

For `CCCN1C(=O)[C@]2(CC(=O)Nc3c2nnn3[C@@H](C)c2ccc(Cl)cc2)c2cc(Cl)ccc21`, in data set [2], the CC50 at 48 h is greater than 10000 nM. Besides, the concentration for a half-maximal effect (EC50) in data set [14] was greater than 5000 nM; in data set [3], 10 nM; in [4], 71 nM; in data set [15] it was 1900 nM.

As to `COC(=O)CN1C(=O)[C@]2(CC(=O)Nc3c2nnn3[C@@H](C)c2ccc(Cl)cc2)c2cc(Cl)ccc21`, in [2], the CC50 at 48 h was greater than 10000 nM. Moreover, the half-maximal effective concentration (EC50) in [14] was greater than 5000 nM; in [3], 11 nM; in [4], 77 nM; in data set [15] it was greater than 5000 nM.

With `C[C@@H](c1ccc(Cl)cc1)n1nnc2c1NC(=O)C[C@]21C(=O)N(Cc2ccc(Cl)cc2)c2ccc(Cl)cc21`, the half-maximal cytotoxic concentration (CC50) at 48 h in [2] is greater than 10000 nM. In addition, the concentration giving a half-maximal response (EC50) in data set [14] amounted to 6500 nM; in data set [3] it was 200 nM; in [4], 3300 nM; in data set [15] it was 2200 nM.

Source of the values: ChEMBL document CHEMBL4414551, “Design, Synthesis, and Biological Evaluation of Substituted 4,6-Dihydrospiro[[1,2,3]triazolo[4,5-b]pyridine-7,3'-indoline]-2',5(3H)-dione Analogues as Potent NS4B Inhibitors for the Treatment of Dengue Virus Infection” (J Med Chem, 2019).
